From ChEMBL document CHEMBL1240487, “Discovery of a potent, selective, and orally bioavailable pyridinyl-pyrimidine phthalazine aurora kinase inhibitor” (J Med Chem, 2010) come the findings set out here.

Values after ≈ are worked out from the molar mass of the structure shown. Active and inactive are the calls of the source. The rule behind the calls is not given here.

The target in one data set is T1, Ephrin type-B receptor 4 (Homo sapiens, UniProt P54760).
T1 sequence (P54760 whole entry): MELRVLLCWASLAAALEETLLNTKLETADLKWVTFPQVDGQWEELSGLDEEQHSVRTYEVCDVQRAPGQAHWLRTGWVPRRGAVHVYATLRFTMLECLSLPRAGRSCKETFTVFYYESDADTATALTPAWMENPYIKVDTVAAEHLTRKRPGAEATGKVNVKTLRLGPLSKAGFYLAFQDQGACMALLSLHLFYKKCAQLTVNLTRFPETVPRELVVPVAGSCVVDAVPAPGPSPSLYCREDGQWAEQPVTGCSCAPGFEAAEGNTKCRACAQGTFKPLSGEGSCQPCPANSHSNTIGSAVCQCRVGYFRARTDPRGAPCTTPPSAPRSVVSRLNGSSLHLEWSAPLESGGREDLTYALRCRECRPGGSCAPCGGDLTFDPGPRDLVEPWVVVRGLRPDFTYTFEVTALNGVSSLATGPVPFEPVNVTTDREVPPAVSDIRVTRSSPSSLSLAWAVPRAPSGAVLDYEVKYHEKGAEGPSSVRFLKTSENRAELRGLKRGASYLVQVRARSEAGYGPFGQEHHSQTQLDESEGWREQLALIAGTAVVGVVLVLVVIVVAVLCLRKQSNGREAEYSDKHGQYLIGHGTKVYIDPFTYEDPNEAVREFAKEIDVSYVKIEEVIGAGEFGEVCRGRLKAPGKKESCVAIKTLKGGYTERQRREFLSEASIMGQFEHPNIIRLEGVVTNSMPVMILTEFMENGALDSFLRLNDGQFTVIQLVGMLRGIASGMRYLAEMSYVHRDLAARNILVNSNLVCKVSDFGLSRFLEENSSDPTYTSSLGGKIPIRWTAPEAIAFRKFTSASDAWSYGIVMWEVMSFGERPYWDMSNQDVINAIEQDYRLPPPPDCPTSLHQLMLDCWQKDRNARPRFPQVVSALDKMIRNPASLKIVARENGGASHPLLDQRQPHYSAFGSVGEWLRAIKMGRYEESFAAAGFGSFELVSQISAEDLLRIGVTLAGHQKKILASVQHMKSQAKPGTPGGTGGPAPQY
Nature of the data set: Inhibition of EphB4 by HTRF assay. Summed up:
(§1)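 Enzyme inhibition was run with ATP at its Km for each kinase. Values are averages of at least two determinations.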

Data set [1] addresses T2, Tyrosine-protein kinase JAK3 (Homo sapiens, UniProt P52333).
T2 sequence (P52333 whole entry): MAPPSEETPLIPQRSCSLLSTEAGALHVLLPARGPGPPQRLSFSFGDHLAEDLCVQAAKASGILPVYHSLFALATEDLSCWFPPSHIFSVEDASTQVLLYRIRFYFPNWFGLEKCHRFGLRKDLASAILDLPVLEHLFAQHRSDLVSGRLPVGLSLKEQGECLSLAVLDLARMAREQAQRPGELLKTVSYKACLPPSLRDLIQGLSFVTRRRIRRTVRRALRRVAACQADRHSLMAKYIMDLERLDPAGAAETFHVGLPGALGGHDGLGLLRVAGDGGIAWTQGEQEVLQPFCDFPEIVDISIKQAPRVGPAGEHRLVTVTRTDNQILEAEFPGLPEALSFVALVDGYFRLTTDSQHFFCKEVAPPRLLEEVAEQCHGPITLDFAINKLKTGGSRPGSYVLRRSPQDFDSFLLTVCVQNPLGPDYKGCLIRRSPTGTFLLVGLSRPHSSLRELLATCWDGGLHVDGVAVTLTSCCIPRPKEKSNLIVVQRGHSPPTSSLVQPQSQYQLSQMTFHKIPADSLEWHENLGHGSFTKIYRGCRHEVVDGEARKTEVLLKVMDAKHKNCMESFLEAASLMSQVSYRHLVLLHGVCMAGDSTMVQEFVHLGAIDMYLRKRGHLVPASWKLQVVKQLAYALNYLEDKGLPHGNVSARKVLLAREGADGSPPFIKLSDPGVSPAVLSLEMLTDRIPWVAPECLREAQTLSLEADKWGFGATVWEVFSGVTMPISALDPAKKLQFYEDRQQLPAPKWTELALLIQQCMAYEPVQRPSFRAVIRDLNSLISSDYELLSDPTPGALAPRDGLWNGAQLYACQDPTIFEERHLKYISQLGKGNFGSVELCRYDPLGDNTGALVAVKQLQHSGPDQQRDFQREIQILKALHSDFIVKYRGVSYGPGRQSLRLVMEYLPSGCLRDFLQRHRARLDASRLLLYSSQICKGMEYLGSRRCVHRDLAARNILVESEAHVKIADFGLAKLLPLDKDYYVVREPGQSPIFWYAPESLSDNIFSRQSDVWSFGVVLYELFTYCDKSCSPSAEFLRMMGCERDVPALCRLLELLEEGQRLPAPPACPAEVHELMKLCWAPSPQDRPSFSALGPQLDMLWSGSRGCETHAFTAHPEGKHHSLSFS
Nature of the data set: Inhibition of Jak3 by HTRF assay. Summed up:
as §1
In general terms: Time-resolved FRET reads energy transfer from a long-lived donor to a nearby acceptor.

The target of data set [2] is Tyrosine-protein kinase BTK (Homo sapiens, UniProt Q06187). Nature of the data set: Inhibition of BTK by HTRF assay.
Data set [3] addresses Ribosomal protein S6 kinase beta-1 (Homo sapiens, UniProt P23443). Nature of the data set: Inhibition of p70s6k by HTRF assay. Summed up:
as §1

The target in data set [4] is Serine/threonine-protein kinase PLK1 (Homo sapiens, UniProt P53350). Nature of the data set: Inhibition of PLK1 by HTRF assay. Summed up:
as §1

Data set [5] in a line: Aqueous equilibrium solubility of the compound in 0.01N HCL. The data set is classed as physicochemical.
Data set [6] deals with RAC-beta serine/threonine-protein kinase (Homo sapiens, UniProt P31751). Nature of the data set: Inhibition of PKBbeta by HTRF assay. Summed up:
as §1

Another data set concerns the target Aurora kinase B (Homo sapiens, UniProt Q96GD4). Nature of the data set: Inhibition of aurora B autophosphorylation in human HeLa cells at 0.313 uM after 3 hrs by Western blotting.
The test system of a further data set is HeLa. Nature of the data set: Induction of morphological changes in human HeLa cells at […] after 48 hrs using DAPI staining by microscopic analysis.
The target of data set [7] is Hepatocyte growth factor receptor (Homo sapiens, UniProt P08581). Nature of the data set: Inhibition of c-Met by HTRF assay. Summed up: as §1
Data set [8] concerns the target Cyclin-dependent kinase 1 (Homo sapiens, UniProt P06493). Nature of the data set: Inhibition of CDK1 by HTRF assay. A digest of the protocol: as §1
For data set [9], the target named is Cyclin-dependent kinase 2 (Homo sapiens, UniProt P24941). Nature of the data set: Inhibition of CDK2 by HTRF assay. A digest of the protocol: as §1
Data set [10] is described as follows: Clearance in Sprague-Dawley rat at 0.5 mg/kg, iv and 2 mg/kg, po. The data set is classed as ADME, organism-based. The note with it: in vivo.
Data set [11] in a line: Volume of distribution at steady state in Sprague-Dawley rat at 0.5 mg/kg, iv and 2 mg/kg, po. The data set is classed as ADME, organism-based. The note with it: in vivo, read-out: Vdss.
Data set [12] in a line: Oral bioavailability in Sprague-Dawley rat at 2 mg/kg. It is filed as ADME, organism-based. To be noted: in vivo.
The target in another data set is Angiopoietin-1 receptor (Homo sapiens, UniProt Q02763). Nature of the data set: Inhibition of Tie-2 by HTRF assay. Summed up:
as §1

The target of data set [13] is Mast/stem cell growth factor receptor Kit (Homo sapiens, UniProt P10721). Nature of the data set: Inhibition of c-Kit by HTRF assay. Summed up: as §1

Serine/threonine-protein kinase PLK1, sequence (P53350 whole entry): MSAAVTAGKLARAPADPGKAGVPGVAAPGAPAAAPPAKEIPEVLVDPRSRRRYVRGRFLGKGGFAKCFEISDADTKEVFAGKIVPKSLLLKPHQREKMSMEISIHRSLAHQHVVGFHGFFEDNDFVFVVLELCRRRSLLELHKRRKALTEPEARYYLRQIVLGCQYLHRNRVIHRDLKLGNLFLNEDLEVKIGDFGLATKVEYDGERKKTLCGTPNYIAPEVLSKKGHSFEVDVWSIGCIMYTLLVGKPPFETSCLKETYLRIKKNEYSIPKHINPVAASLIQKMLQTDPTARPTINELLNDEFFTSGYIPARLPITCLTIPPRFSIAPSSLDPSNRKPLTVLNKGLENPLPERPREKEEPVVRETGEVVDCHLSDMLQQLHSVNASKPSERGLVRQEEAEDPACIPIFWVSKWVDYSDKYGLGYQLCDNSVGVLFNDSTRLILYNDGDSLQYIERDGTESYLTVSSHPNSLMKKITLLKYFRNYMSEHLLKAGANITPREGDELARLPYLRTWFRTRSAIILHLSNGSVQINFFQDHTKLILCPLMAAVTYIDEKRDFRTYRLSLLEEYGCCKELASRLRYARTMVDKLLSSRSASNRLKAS
Ribosomal protein S6 kinase beta-1, sequence (P23443 whole entry): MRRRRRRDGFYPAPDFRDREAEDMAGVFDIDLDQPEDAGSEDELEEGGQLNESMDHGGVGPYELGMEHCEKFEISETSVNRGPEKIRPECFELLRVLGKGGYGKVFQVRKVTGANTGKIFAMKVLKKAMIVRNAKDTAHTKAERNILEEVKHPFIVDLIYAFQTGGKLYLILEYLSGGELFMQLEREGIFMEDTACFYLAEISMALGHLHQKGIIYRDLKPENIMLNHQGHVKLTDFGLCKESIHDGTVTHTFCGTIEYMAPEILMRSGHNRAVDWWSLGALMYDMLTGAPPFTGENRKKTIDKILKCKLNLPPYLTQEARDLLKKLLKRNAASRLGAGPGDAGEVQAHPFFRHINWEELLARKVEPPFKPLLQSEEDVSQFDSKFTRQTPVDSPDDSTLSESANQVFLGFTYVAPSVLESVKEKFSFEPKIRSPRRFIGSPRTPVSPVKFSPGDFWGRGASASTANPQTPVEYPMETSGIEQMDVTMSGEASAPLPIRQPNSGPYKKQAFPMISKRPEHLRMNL
Tyrosine-protein kinase BTK, sequence (Q06187 whole entry): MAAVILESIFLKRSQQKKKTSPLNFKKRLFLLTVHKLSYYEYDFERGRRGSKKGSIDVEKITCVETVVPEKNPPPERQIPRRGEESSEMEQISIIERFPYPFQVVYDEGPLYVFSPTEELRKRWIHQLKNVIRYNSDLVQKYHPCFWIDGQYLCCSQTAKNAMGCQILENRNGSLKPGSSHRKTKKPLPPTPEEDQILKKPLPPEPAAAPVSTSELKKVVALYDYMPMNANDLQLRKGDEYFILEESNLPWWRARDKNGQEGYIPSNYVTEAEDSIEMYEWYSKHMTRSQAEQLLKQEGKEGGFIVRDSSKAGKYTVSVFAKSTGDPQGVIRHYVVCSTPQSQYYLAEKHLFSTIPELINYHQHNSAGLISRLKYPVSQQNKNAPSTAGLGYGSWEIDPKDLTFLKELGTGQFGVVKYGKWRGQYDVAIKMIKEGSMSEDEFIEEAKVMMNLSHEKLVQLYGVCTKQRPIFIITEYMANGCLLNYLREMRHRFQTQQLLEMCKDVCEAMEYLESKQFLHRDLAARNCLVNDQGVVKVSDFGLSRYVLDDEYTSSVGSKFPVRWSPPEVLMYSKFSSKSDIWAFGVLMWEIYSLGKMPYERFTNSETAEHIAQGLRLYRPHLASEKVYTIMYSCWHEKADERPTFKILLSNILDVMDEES
Angiopoietin-1 receptor, sequence (Q02763 whole entry): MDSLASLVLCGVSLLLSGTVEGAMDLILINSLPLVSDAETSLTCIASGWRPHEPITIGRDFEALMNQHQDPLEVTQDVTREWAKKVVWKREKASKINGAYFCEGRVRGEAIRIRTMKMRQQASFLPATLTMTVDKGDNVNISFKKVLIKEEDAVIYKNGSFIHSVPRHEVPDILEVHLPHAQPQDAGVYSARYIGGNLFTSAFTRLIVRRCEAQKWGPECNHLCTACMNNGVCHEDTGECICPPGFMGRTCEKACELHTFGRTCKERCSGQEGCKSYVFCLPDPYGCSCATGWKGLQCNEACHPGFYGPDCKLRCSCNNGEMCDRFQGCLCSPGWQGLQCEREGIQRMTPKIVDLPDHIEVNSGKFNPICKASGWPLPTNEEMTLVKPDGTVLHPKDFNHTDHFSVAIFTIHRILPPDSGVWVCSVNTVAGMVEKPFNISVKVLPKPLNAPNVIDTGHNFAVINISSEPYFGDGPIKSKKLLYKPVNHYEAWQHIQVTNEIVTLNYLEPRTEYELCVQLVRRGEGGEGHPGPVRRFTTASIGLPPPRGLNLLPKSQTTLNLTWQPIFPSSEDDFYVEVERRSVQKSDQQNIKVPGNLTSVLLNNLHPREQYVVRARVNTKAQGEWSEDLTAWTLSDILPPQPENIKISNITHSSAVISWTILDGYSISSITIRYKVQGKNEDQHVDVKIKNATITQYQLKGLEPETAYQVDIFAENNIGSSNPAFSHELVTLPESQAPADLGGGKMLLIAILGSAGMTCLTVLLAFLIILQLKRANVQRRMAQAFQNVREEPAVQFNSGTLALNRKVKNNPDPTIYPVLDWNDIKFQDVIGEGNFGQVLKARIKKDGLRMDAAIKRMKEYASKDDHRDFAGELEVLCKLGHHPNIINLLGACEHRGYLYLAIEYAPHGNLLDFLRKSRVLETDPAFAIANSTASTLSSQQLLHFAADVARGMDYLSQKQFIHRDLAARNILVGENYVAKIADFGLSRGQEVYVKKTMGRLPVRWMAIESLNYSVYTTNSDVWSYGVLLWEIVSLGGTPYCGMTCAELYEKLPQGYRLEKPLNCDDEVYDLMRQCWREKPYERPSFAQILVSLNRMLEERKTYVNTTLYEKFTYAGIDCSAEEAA
Hepatocyte growth factor receptor, sequence (P08581 whole entry): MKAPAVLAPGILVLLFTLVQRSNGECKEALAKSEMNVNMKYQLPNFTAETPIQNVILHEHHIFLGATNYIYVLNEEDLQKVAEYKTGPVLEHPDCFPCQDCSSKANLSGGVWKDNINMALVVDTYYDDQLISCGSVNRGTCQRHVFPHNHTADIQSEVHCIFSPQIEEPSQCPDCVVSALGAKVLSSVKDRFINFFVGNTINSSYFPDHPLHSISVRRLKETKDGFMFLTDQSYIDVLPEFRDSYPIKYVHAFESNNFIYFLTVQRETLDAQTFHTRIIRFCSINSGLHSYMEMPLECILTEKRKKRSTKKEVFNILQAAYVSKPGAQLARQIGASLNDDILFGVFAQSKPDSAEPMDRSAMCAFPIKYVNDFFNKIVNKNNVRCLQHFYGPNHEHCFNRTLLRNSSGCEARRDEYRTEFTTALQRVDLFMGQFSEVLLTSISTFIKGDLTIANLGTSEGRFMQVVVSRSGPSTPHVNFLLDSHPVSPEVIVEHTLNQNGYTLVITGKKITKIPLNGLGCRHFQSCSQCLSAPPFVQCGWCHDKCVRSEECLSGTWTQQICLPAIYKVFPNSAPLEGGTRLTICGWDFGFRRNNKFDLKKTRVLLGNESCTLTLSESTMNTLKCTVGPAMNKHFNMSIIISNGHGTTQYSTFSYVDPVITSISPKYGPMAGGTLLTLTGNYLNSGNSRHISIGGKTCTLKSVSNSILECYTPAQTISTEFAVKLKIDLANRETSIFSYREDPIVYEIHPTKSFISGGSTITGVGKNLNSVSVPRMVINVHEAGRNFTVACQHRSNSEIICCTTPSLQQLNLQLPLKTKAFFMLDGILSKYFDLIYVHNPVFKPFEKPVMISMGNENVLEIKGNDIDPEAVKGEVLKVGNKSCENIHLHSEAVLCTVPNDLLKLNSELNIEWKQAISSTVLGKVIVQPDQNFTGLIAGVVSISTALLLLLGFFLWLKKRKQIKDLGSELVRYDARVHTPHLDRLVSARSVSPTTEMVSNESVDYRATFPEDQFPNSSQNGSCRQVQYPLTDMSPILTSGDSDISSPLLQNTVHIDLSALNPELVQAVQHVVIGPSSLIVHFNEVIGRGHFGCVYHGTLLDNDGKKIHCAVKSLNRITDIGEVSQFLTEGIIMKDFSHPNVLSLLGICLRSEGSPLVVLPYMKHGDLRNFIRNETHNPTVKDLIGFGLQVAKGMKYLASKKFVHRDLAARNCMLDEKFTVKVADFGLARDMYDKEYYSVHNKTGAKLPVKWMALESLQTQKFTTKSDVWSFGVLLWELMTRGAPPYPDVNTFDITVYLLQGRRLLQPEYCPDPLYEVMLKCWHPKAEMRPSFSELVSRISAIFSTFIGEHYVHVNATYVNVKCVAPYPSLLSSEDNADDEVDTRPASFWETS
RAC-beta serine/threonine-protein kinase, sequence (P31751 whole entry): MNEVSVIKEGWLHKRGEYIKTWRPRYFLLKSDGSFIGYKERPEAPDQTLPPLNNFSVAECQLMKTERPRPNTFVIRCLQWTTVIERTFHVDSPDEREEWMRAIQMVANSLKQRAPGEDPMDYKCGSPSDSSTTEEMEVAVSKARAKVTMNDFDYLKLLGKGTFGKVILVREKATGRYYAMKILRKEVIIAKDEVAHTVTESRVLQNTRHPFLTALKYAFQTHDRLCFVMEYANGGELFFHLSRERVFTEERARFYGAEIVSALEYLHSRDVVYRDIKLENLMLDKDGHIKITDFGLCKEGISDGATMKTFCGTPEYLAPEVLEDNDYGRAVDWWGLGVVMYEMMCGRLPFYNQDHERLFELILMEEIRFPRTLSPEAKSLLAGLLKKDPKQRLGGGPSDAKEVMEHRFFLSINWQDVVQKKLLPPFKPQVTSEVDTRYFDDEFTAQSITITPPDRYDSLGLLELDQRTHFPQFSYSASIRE

As to `CNc1nccc(-c2cccnc2Oc2ccc(Nc3nnc(-c4ccc(F)cc4)c4ccccc34)cc2)n1`, the half-maximal inhibitory concentration (IC50) (against Ephrin type-B receptor 4; in data set [1]; in [2]; in data set [3]; in data set [4]; in data set [6]) was over 25000 nM in each case. For the same compound, in [5], the thermodynamic solubility was over 200 µg/mL. The outcome on Aurora kinase B and in the data set on HeLa was Active.
Turning to `CNc1nccc(-c2cccnc2Oc2ccc(NC(=O)c3ccccc3Nc3ccccc3)cc2)n1`, the IC50 (against Ephrin type-B receptor 4; in [1]; in data set [2]; in data set [3]; in [4]; in [7]) was over 1000 nM each time. Further, the IC50 in data set [8] and in data set [9] was over 1000 nM in each case. The compound also had a clearance in data set [10] of 60 mL/min/kg. Moreover, in [11], the Vd is 4.8 L/kg. Further, the bioavailability in data set [12] is under 1%. The solubility (thermodynamic) in data set [5] worked out at 5 µg/mL (≈ 10.2 µM).
As to `CNc1nccc(-c2cccnc2Oc2ccc(NC(=O)c3cccc(C(F)(F)F)c3)cc2C)n1`, the IC50 was 630 nM against Angiopoietin-1 receptor; 1350 nM in data set [13]; over 8000 nM on Ephrin type-B receptor 4; over 8000 nM in data set [1]; over 8000 nM in [3]; over 8000 nM in data set [4].

As usually defined, the IC50 is the concentration at which inhibition is half-maximal. One may read the thermodynamic solubility as solubility found after equilibrating the solid with the medium. In general, bioavailability refers to the share of a dose that reaches the circulation, judged against a reference dose that is usually intravenous.
